From ChEMBL document CHEMBL4312006, “A novel chalcone derivative as Nrf2 activator attenuates learning and memory impairment in a scopolamine-induced mouse model” (Eur J Med Chem, 2020)
Calls of active or inactive are those of the source. No cut-off for these calls is given here.

How the values were obtained:
Mus musculus [1] = assay: Cognition enhancing effect in C57BL/6 mouse model of scopolamine-induced amnesia assessed as increase in […] percentage at 30 mg/kg, po administered for 5 days and measured on day 5 after 30 mins of scopolamine stimulation by Y-maze test; type: functional, organism-based
Method in brief: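 Male C57BL/6N mice given 30 mg/kg/day compound in saline by gavage for 5 days. Scopolamine 2 mg/kg in saline given i.p. 30 min before testing on the last day. Mice handled daily for 7 days beforehand. Free exploration of a three-arm Y-maze for 10 min, with entries scored manually (all four paws). Alternation = consecutive entries into three different arms.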

[2] = biological target: T1, Nuclear factor erythroid 2-related factor 2 (Mus musculus) (UniProt Q60795); assay: Activation of NRF2 in mouse BV2 cells assessed as increase in GCLM protein expression incubated for 12 hrs by Western blot analysis; type: cell-based
T1 sequence (whole entry): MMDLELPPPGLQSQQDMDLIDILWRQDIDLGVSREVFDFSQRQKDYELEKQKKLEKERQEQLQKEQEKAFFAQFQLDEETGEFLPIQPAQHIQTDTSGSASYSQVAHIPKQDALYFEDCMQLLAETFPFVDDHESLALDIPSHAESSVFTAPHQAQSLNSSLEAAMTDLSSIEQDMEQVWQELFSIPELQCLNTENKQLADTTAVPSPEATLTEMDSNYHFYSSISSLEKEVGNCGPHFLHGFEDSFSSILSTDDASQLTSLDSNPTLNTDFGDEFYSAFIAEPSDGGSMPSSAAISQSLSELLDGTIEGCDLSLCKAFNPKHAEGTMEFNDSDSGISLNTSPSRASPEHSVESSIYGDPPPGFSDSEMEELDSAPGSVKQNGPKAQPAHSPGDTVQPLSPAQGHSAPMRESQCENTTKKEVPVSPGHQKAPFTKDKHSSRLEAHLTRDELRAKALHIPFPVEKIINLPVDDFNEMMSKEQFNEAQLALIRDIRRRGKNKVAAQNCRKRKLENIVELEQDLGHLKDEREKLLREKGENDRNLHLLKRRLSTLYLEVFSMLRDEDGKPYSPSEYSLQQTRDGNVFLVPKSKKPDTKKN
Method in brief: (§1)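 BV-2 cells washed in ice-cold PBS and lysed on ice for 40 min in RIPA buffer with protease inhibitors. Nuclear fractions prepared separately. 10 μg protein run on SDS-PAGE and blotted to PVDF. Membranes blocked in 5% skim milk/TBST and probed overnight at 4 °C for Nrf2, HO-1, GCLM or SOD1. HRP secondary with ECL detection. Band densities normalised to Lamin B1 or β-actin.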

Mus musculus [3] = assay: Cognition enhancing effect in C57BL/6 mouse model of scopolamine-induced amnesia assessed as increase in latency to enter dark room at 30 mg/kg, po administered for 5 days and measured on day 5 after 30 mins of scopolamine stimulation by passive avoidance test relative to control; type: functional
Method in brief: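 Male C57BL/6N mice given 30 mg/kg/day compound in saline orally for 5 days. Scopolamine 1 mg/kg i.p. given on day 4, 30 min before the acquisition trial. Step-through latency recorded in the passive avoidance test.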

BV-2 = assay: Cytotoxicity against mouse BV2 cells assessed as reduction in cell viability upto 10 uM incubated for 24 hrs by WST assay; type: cell-based; details: bv-2, 24 h
Method in brief: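 BV-2 cells incubated with compound concentrations up to 10 µM for 24 h at 37 °C. Ez-Cytox WST reagent added for 1 h and formazan absorbance read at 450 nm.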

[4] = biological target: T1, Nuclear factor erythroid 2-related factor 2 (Mus musculus); assay: Activation of NRF2 in mouse BV2 cells assessed as increase in GCLM mRNA level at 0.1 to 10 uM incubated for 8 hrs by qRT-PCR analysis; type: cell-based
Method in brief: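 BV-2 microglia grown in RPMI 1640 with 10% FBS, 2.05 mM L-glutamine and penicillin-streptomycin at 37 °C, 5% CO2. Cells exposed to a range of compound concentrations for 8 h. Ho-1 or Gclm mRNA measured by qRT-PCR and expressed relative to untreated control. Means ± SEM, one-way ANOVA with Dunnett's test.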

Homo sapiens = species on record: Homo sapiens; assay: Inhibition of H2O2-stimulated ROS production in […] BV2 cells at 10 uM preincubated for 24 hrs followed by H2O2 stimulation for 20 mins by DCFH-DA dye based assay; type: functional, cell-based
Method in brief: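 BV-2 microglial cells pretreated with 10 μM compound for 24 h, then exposed to a series of H2O2 concentrations for 20 min. Intracellular ROS measured by DCFH-DA fluorescence. One-way ANOVA with Tukey's test.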

[5] = biological target: T1, Nuclear factor erythroid 2-related factor 2 (Mus musculus); assay: Activation of NRF2 in mouse BV2 cells assessed as increase in total NRF2 level at 0.1 to 10 uM incubated for 6 hrs by Western blot analysis; type: cell-based; method in brief: as §1

In the case of `CN1CCN(C(=O)COc2ccc(C(=O)/C=C/c3ccccc3C(F)(F)F)cc2)CC1.Cl`, the Activity (Mus musculus [1]) is reported as “Active”, the Activity [2] is reported as “Dose-dependent effect” and the activity (Mus musculus [3]) is reported as >70%. For the same molecule, the activity (BV-2) was “Non-Toxic”, the Activity [4] was “Active” and the inhibition (Homo sapiens) was “Active”. The Activity [5] was “Active”.
